Compounds with a hit are over-represented: about 5.6% of the library has one in this group of screens.
NR3A LBD binder = binders of NR3A ligand-binding domain, primary screen, biophysical, differential scanning fluorimetry, uHTS; Tm shift relative to glycine control, % at 25 µM; NR3A LBD differential scanning fluorimetry, Tm shift; 0% = protein alone, 100% = glycine-bound protein; 2.5% of 340,000 active; Glutamate receptor ionotropic, NMDA 3A (GRIN3A) ligand-binding domain;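 active means melting temperature shift of at least 10% of the positive control shift, at one fixed dose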
UPR XBP1 act = activators of adaptive XBP1 UPR arm, primary screen, cell-based, CHO-XBP1 luciferase reporter, luminescence, uHTS; IRE1-XBP1 UPR activation; percent of tunicamycin response, DMSO as zero; activation, % at 20 µM; 0.33% of 330,000 active; AID 463104, 2010;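 active means versus positive control, 20 µM dose yields 30% or more activation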;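 further: 100% = tunicamycin at 10 µg/mL and 0% = DMSO only wells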
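Assay system: CHO-XBP1 luciferase reporter cells; Schedule: 6 h treatment, 37 °C; Detection: glow luminescence from Steady-Glo reagent; Benchmarks: high control tunicamycin 10 µg/mL final, low control DMSO vehicle only.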
CHOP inhibitor = inhibitors of CHOP promoter induction, primary screen, cell-based, unfolded protein response, luciferase reporter. CHO-K1 CHOP-promoter luciferase, tunicamycin-induced, 15-18 h. inhibition, % at 10 µM. 3.8% of 220,000 active;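 active means compounds that reduced the stress-induced luciferase reporter signal by more than about 70% of percent inhibition, limit read from the data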;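 further: 0% = tunicamycin plus vehicle and 100% = wells without tunicamycin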
aDG glyco up = activators of alpha-DG glycosylation, primary screen, uHTS, Pro5-aDG cells, AlphaScreen; alpha-DG glycosylation AlphaScreen (IIH6); 0% Pro5, 100% B10-LARGE cell signal; activation, % at 10 µM; 0.22% of 360,000 active; AID 624168, 2012;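 active means activation of at least 8% versus controls, or a plate z-score of at least 8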;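 further: Pro5 are CHO cells carrying HIG-tagged alpha-DG that lacks glycosylation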
CHOP UPR activ = activators of apoptotic CHOP UPR arm, primary screen, cell-based, CHO-CHOP luciferase reporter, luminescence, uHTS. 0.34% of 330,000 active. activation, % at 10 µM. UPR activation; percent of tunicamycin response over DMSO baseline;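 active means at 10 µM dose, activation of 40% or more, normalized to positive control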;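 further: 100% = tunicamycin at 10 µg/mL and 0% = DMSO alone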
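Material: CHO-CHOP cells, stable luciferase reporter of PERK-eIF2a-CHOP signalling; quantity: 500 reporter cells seeded per well; buffer or medium: F12 medium containing 10% fetal bovine serum; compound: one dose, 10 µM in 0.5% DMSO; incubation: 6 h compound treatment, 37 °C; measured by: Steady-Glo luciferase luminescence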
MPTP inh = mitochondrial permeability transition pore inhibitors, primary screen, biochemical, isolated mouse mitochondria, absorbance | Ca2+ swelling absorbance, 30 min | inhibition, % at 10 µM | 1.4% of 360,000 active | AID 602449, 2012;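 active means inhibition of 50% or more, scaled per plate between neutral and stimulator controls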;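 further: 0% = DMSO wells given calcium and 100% = 1 mM EGTA wells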
* hit, by the source's call; . = no result given; ! = a repeat was not active.

SMILES | NR3A LBD binder | UPR XBP1 act | CHOP inhibitor | aDG glyco up | CHOP UPR activ | MPTP inh
COc1ccc(OC)c([N+](=O)[O-])c1C(N)=O | 1 | 1 | 9 | 0 | 0 | -1
O=C(CCl)N1c2ccccc2OCC1c1ccccc1 (stereo not given) | 1 | -5 | 106* | 0 | 22 | 0
O=C1c2cccc3c(N4CCCCC4)ccc(c23)C(=O)N1c1cccc(O)c1 | -12 | -3 | 72* | 1 | 3 | 2
Cc1ccc(/C=N/Nc2ccc(C(=O)O)cc2)s1 | 2 | -6 | 75* | 0 | -9 | 0
CNC(=O)C1CN(C(=O)c2cccc(S(=O)(=O)N3c4ccccc4CC3C)c2)c2ccccc2O1 (stereo not given) | -1 | 1 | . | 0 | 1 | -2
CC1CCc2c(sc3ncnc(SCC(=O)N(C)C4CCS(=O)(=O)C4)c23)C1 (stereo not given) | 0 | 0 | . | 0 | 1 | -1
COc1ccc(NS(=O)(=O)c2cccc(C(=O)N/N=C/c3c(F)c(F)c(F)c(F)c3F)c2)cc1 | 12* | . | . | 1 | . | 13
Cc1ccc(S(=O)(=O)Nc2ccc3nc(C)oc3c2)cc1 | 11* | . | . | 0 | . | 6
COc1cc(Cl)c(NS(=O)(=O)c2ccc(-c3ccc(=O)[nH]n3)o2)c(OC)c1 | 16* | 5 | . | 0 | 1 | 1
CC(C(=O)OCC(=O)c1ccccc1)N1C(=O)c2ccccc2C1=O (stereo not given) | -3 | -2 | 13 | 0 | 1 | 2
NS(=O)(=O)c1ccc(Nc2nc(-c3ccc(O)cc3O)cs2)cc1 | 15* | -5 | 18 | 0 | 0 | 1
CCOc1ccc(Nc2nc3ccccc3c(=O)s2)cc1 | -2 | 1 | -10 | 0 | 2 | 0
CC(=O)c1cc2c(C)c(C(=O)c3ccccc3)oc2cc1O | 2 | -3 | 83* | 0 | -1 | 4
CCN(CC)c1nc(C#N)nc(N(CC)CC)n1 | 1 | 0 | 79* | 0 | -2 | 2
CCOC(=O)c1cc(C#N)c(Oc2ccccc2)nc1-c1ccccc1 | 13* | -2 | -23 | 0 | 0 | 5
Cc1ccoc1C(=O)Nc1ccc2ccccc2c1 | 6 | -9 | . | 0 | 1 | -1
CCCN(CC(=O)Nc1ccccc1OC)C(=O)CC1CCCC1 | 0 | 3 | . | 0 | -2 | 1
NC(=O)CSc1nnc(SCc2ccc(F)cc2)s1 | -1 | -2 | 4 | 0 | -1 | -2
CC(=O)c1sc(Nc2nc3cc4c(cc3s2)OCO4)nc1C | 5 | . | -37 | 0 | . | 0
C[C@@H]1CN([C@H](C)CO)C(=O)c2cc(Br)cnc2O[C@@H]1CN(C)Cc1ccc(-c2ccccc2)cc1 | . | . | . | 0 | . | -1
CCc1cc2ccc(OC)cc2nc1SCC(=O)Nc1cc(C)on1 | 0 | 11 | 82* | 0 | 1 | -1
NC(=O)c1ccc(NC(=O)COC(=O)c2ccc(Br)c(S(=O)(=O)N3CCOCC3)c2)cc1 | 1 | . | . | 0 | . | -1
C/C(CC(=O)Nc1ccc(N(C)C)cc1)=N\NC(=O)c1ccc([N+](=O)[O-])cc1 | 1 | -2 | . | 0 | 0 | 0
C=CCn1c(N)cc(=O)nc1SC(C)C(=O)Nc1ccc(C(=O)OCC)cc1 (stereo not given) | 15* | -1 | . | 5 | 0 | 0
O=C(COC(=O)Cc1ccc(Cl)cc1)Nc1ccc2[nH]c(=O)[nH]c2c1 | 2 | -4 | . | 1 | -2 | 0
SMILES | NR3A LBD binder | UPR XBP1 act | CHOP inhibitor | aDG glyco up | CHOP UPR activ | MPTP inh
CN(C)C(=O)CNc1ccn2nc(-c3cccc(Cl)c3)cc2n1 | . | . | . | 0 | . | 0
CC1CCCCC1NC(=O)CN1C(=O)NC(Cc2ccccc2)(Cc2ccccc2)C1=O (stereo not given) | -3 | 0 | 9 | 0 | 0 | 1
CC1=NN(C(=O)COc2ccccc2C)C(O)(c2ccc(Cl)cc2)C1 (stereo not given) | 1 | 1 | 5 | 0 | 2 | 7
O=C(CC1SC(=NCCc2ccccc2)N(/N=C/c2cccs2)C1=O)Nc1ccc(Cl)cc1 (stereo not given) | 21* | 1 | 11 | 0 | 2 | -12
O=C(c1ccc(COc2ccccc2Cl)o1)N1CCN(Cc2ccc3c(c2)OCO3)CC1 | 15*! | -2 | 73*! | 0 | -1 | 0
Nc1c(NCCCN2CCOCC2)c2ccccc2oc1=O | 11* | 0 | -5 | 0 | 0 | 1
Clc1ccc(Nc2ncnc3c2cnn3-c2ccccc2)cc1 | 2 | 7 | 21 | 0 | 6 | 9
CC1=NOC(=O)/C1=C\c1ccc(-c2ccc(Cl)c(C(=O)O)c2)o1 | 3 | -4 | 4 | 0 | -1 | -1
N/C(=N\N=C/c1ccc(F)cc1)N/N=C\c1ccc(F)cc1 | 5 | 18 | . | 0 | 0 | 4
COc1cc(OC)c2ccc(=O)oc2c1C(CCN1CCCC(C)C1)c1ccc(N(C)C)cc1 (stereo not given) | 2 | -1 | 20 | 0 | 4 | -1
Cc1ccc(CSc2ccc(-c3cccs3)nn2)cc1 | 14* | 0 | 38 | 0 | 7 | 3
COc1ccccc1NC(=S)NC(=O)CCCOc1ccc(Cl)cc1Cl | 6 | -1 | 77* | 0 | -1 | 6
CCCCN(CC)C(=O)c1cc2cc3ccc(Cl)cc3nc2o1 | 19* | 5 | . | 0 | 3 | 3
CCC1Oc2ccccc2N(CC(=O)NCc2cccs2)C1=O (stereo not given) | -2 | -3 | -9 | 0 | -1 | 0
O=C(NC(=O)c1ccccc1)Nc1ccc(-c2cnco2)cc1 | -5 | 5 | -3 | 0 | 4 | -1
CC(C)(C)c1nn2cnnc2n(/N=C/c2ccc(O)cc2)c1=O | 4 | -1 | 7 | 0 | 0 | 0
Cc1ccccc1-n1nnnc1SCC(=O)NCC1(N2CCOCC2)CCCCC1 | 0 | 0 | . | 0 | 1 | 0
C/C(=N\NC(=O)c1csc(C)c1C)c1ccc(C)s1 | 15* | 2 | -10 | 0 | 5 | 0
CCNC(=S)N(Cc1ccc2c(c1)OCO2)C1CC(=O)N(c2ccc(OC)cc2)C1=O (stereo not given) | 26* | -4 | 55 | 0 | 0 | -2
CCCCCn1c(SCc2cccc(C)c2)nc2c1c(=O)[nH]c(=O)n2C | 0 | 0 | 92* | 0 | 1 | 2
Cc1ccc2nc(-c3cccc(SC4CCCCC4)c3)c(NCc3ccccc3)n2c1 | -28 | -2 | . | 1 | 2 | 12
CC(=O)NC(Cc1c[nH]c2ccccc12)C(=O)NCc1ccc2c(c1)OCO2 (stereo not given) | 0 | 1 | -26 | 0 | 0 | 0

Source: PubChem BioAssay
